Assay results reported in ChEMBL document CHEMBL1124668, “Solid-phase synthesis of 16 potent (selective and nonselective) in vivo antagonists of oxytocin” (J Med Chem, 1989).
Starred links: 1 amine or outer side, 2 acyl side, 3 side chain; linkers in the order of their positions; H or OH if unused. Positions of bridges follow the written chain, without caps; N, C: chain ends. Non-standard residues stand in square brackets, D forms with d. Residues, ends and D or L forms follow the SMILES beside them. X1 = O=C(CC1(S[*:2])CCCCC1)[*:1]; Orn = NCCC[C@H](N)C(=O)O

Tests used:
Rattus norvegicus [1] = experiment: (§1) Antivasopressor activity in vivo in phenoxybenzamine pre-treated rats.; format: functional, organism-based; settings: read-out: pA2 (converted)
Outline: (§2)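 Rats pretreated with phenoxybenzamine, under urethane anesthesia; antagonist given iv; agonist USP Posterior Pituitary Reference Standard; read-out is pressor response. Effective dose (nmol/kg) is the dose that cuts the response to 2X units of agonist to that of 1X unit, interpolated semilogarithmically from bracketing doses. pA2 assumes a 67 mL/kg distribution volume. SEM is given where there are ≥4 independent estimates.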

Rattus norvegicus [2] = experiment: Antioxytocic potencies (change in interuterine pressure) in vivo in estrogen pre-treated rats.; format: functional, organism-based; settings: read-out: pA2 (converted)
Outline: (§3)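 Rats pretreated with estrogen, under urethane anesthesia; antagonist given iv; read-out is change in integrated intrauterine pressure; agonist synthetic oxytocin. Effective dose (nmol/kg) is the dose that cuts the response to 2X units of agonist to the response to 1X unit, interpolated on a semilog scale from doses above and below it. pA2 is derived assuming a 67 mL/kg distribution volume.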

Rattus norvegicus [3] = species on record: Rattus norvegicus; experiment: Antioxytoxic activity in vitro in isolated uteri from estrogen pretreated rats suspended in Mg supplemented Dyke-Hastings solution.; format: functional; settings: read-out: pA2 (converted)
Outline: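 Isolated rat uterus in bath medium with Mg2+; agonist USP Posterior Pituitary Reference Standard. pA2 is the −log of the effective molar antagonist concentration that reduces the response to a dose of agonist to the response to half that dose. It is interpolated semilogarithmically from concentrations above and below it. SEM is given where there are ≥4 independent estimates.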

Rattus norvegicus [4] = species on record: Rattus norvegicus; experiment: Antioxytoxic activity in vitro in isolated uteri from estrogen pretreated rats suspended in Mg-free Dyke-Hastings solution.; settings: read-out: pA2 (converted)
Rattus norvegicus [5] = experiment: as §1; format: functional; outline: as §2
Rattus norvegicus [6] = experiment: In vivo inhibition of estrogen induced changes in interuterine pressure in rats.; format: functional; outline: as §3
Rattus norvegicus [7] = experiment: Antiantidiuretic activity in vivo in hydrated rats under ethanol anaesthesia.; format: functional, organism-based; settings: Urine, read-out: pA2 (converted)
Outline: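 Hydrated rats under ethanol anaesthesia; antagonist given iv against the USP Posterior Pituitary Reference Standard as agonist. Effective dose (nmol/kg) is the dose that cuts the response to 2x units of agonist to equal the response to 1x unit. It is estimated by interpolation on a semilog scale between doses above and below it. pA2 assumes a volume of distribution of 67 mL/kg. Where SEM is given, n ≥4 estimates.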

Compound | Kb (Rattus norvegicus [1]) [nM] | Kb (Rattus norvegicus [2]) [nM] | Kb (Rattus norvegicus [3]) [nM] | Kb (Rattus norvegicus [4]) [nM] | ED (Rattus norvegicus [5]) [nM/kg] | ED (Rattus norvegicus [6]) [nM/kg] | Kb (Rattus norvegicus [7]) [nM]
CC[C@H](C)[C@@H]1NC(=O)[C@H](Cc2ccc(OC)cc2)NC(=O)CC2(CCCCC2)SSC[C@@H](C(=O)N2CCC[C@H]2C(=O)N[C@@H](CCCN)C(=O)N[C@@H](C)C(N)=O)NC(=O)[C@H](CC(N)=O)NC(=O)[C@H]([C@@H](C)O)NC1=O [listing 1 of 2 here] | 112 | 34.7 | 6.31 | 24 |  |  | 
CC[C@H](C)[C@@H]1NC(=O)[C@H](Cc2ccc(OC)cc2)NC(=O)CC2(CCCCC2)SSC[C@@H](C(=O)N2CCC[C@H]2C(=O)N[C@@H](CCCN)C(=O)N[C@@H](C)C(N)=O)NC(=O)[C@H](CC(N)=O)NC(=O)[C@H]([C@@H](C)O)NC1=O [listing 2 of 2 here] |  |  |  |  | 8.1 | 2.4 | 
CC[C@H](C)[C@@H]1NC(=O)[C@@H](Cc2ccccc2)NC(=O)CC2(CCCCC2)SSC[C@@H](C(=O)N2CCC[C@H]2C(=O)N[C@@H](CCCN=C(N)N)C(=O)NCC(N)=O)NC(=O)[C@H](CC(N)=O)NC(=O)[C@H](C(C)C)NC1=O | 229 | 34.7 | 5.62 | 12.9 |  |  | 617
CC[C@H](C)[C@@H]1NC(=O)[C@@H](Cc2ccc(OC)cc2)NC(=O)CC2(CCCCC2)SSC[C@@H](C(=O)N2CCC[C@H]2C(=O)N[C@@H](CCCN=C(N)N)C(=O)NCC(N)=O)NC(=O)[C@H](CC(N)=O)NC(=O)[C@H](C(C)C)NC1=O | 15.1 | 33.1 | 5.62 | 22.4 |  |  | 132
CC[C@H](C)[C@@H]1NC(=O)[C@H](Cc2ccc(OC)cc2)NC(=O)CC2(CCCCC2)SSC[C@@H](C(=O)N2CCC[C@H]2C(=O)N[C@@H](CCCN)C(=O)N[C@@H](CCCN=C(N)N)C(N)=O)NC(=O)[C@H](CC(N)=O)NC(=O)[C@H]([C@@H](C)O)NC1=O [listing 1 of 2 here] | 11 | 28.8 | 5.5 | 20.4 |  |  | 
CC[C@H](C)[C@@H]1NC(=O)[C@H](Cc2ccc(OC)cc2)NC(=O)CC2(CCCCC2)SSC[C@@H](C(=O)N2CCC[C@H]2C(=O)N[C@@H](CCCN)C(=O)N[C@@H](CCCN=C(N)N)C(N)=O)NC(=O)[C@H](CC(N)=O)NC(=O)[C@H]([C@@H](C)O)NC1=O [listing 2 of 2 here] |  |  |  |  | 0.76 | 2.3 | 
CCOc1ccc(C[C@H]2NC(=O)CC3(CCCCC3)SSC[C@@H](C(=O)N3CCC[C@H]3C(=O)N[C@@H](CCCNC(N)=O)C(=O)NCC(N)=O)NC(=O)[C@H](CC(N)=O)NC(=O)[C@H](C(C)C)NC(=O)[C@H](Cc3ccccc3)NC2=O)cc1 | 11.7 | 25.7 | 14.8 | 2.45 |  |  | 309
COc1ccc(C[C@H]2NC(=O)CC3(CCCCC3)SSC[C@@H](C(=O)N3CCC[C@H]3C(=O)N[C@@H](CCCN=C(N)N)C(=O)NCC(N)=O)NC(=O)[C@H](CC(N)=O)NC(=O)[C@H](CCC(N)=O)NC(=O)[C@H](Cc3ccccc3)NC2=O)cc1 | 5.37 | 33.9 | 4.79 | 13.5 |  |  | 105
COc1ccc(C[C@@H]2NC(=O)CC3(CCCCC3)SSC[C@@H](C(=O)N3CCC[C@H]3C(=O)N[C@@H](CCCN=C(N)N)C(=O)NCC(N)=O)NC(=O)[C@H](CC(N)=O)NC(=O)[C@H](CCC(N)=O)NC(=O)[C@H](Cc3ccccc3)NC2=O)cc1 |  |  |  |  | 0.16 | 17 | 
COc1ccc(C[C@H]2NC(=O)CC3(CCCCC3)SSC[C@@H](C(=O)N3CCC[C@H]3C(=O)N[C@@H](CCCN=C(N)N)C(=O)NCC(N)=O)NC(=O)[C@H](CC(N)=O)NC(=O)[C@H](C(C)C)NC(=O)[C@H](Cc3ccccc3)NC2=O)cc1 | 3.31 | 26.9 | 14.8 | 11 |  |  | 17
COc1ccc(C[C@H]2NC(=O)CC3(CCCCC3)SSC[C@@H](C(=O)N3CC=C[C@H]3C(=O)N[C@@H](CCCN=C(N)N)C(=O)NCC(N)=O)NC(=O)[C@H](CC(N)=O)NC(=O)[C@H](C(C)C)NC(=O)[C@H](Cc3ccccc3)NC2=O)cc1 | 8.32 |  | 110 | 13.2 |  |  | 24.5
COc1ccc(C[C@@H]2NC(=O)CC3(CCCCC3)SSC[C@@H](C(=O)N3CCC[C@H]3C(=O)N[C@@H](CCCN=C(N)N)C(=O)NCC(N)=O)NC(=O)[C@H](CC(N)=O)NC(=O)[C@H](C(C)C)NC(=O)[C@H](Cc3ccccc3)NC2=O)cc1 |  | 115 | 13.5 | 4.37 |  |  | 44.7
CC[C@H](C)[C@@H]1NC(=O)[C@H](Cc2ccc(OC)cc2)NC(=O)CC2(CCCCC2)SSC[C@@H](C(=O)N2CCC[C@H]2C(=O)N[C@@H](CCCN)C(=O)NCC(N)=O)NC(=O)[C@H](CC(N)=O)NC(=O)[C@H](CCC(N)=O)NC1=O (Y(Me)IQNCP[Orn]G-NH2; linker N-5 via X1) | 11 | 42.7 | 13.2 | 3.02 |  |  | 
CC[C@H](C)[C@@H]1NC(=O)[C@H](Cc2ccc(OC)cc2)NC(=O)CC2(CCCCC2)SSC[C@@H](C(=O)N2CCC[C@H]2C(=O)N[C@@H](CCCN)C(N)=O)NC(=O)[C@H](CC(N)=O)NC(=O)[C@H]([C@@H](C)O)NC1=O (Y(Me)ITNCP[Orn]-NH2; linker N-5 via X1) | 105 | 24.5 | 2.75 | 6.76 |  |  | ~1580
CC[C@H](C)[C@@H]1NC(=O)[C@H](Cc2ccc(OC)cc2)NC(=O)CC2(CCCCC2)SSC[C@@H](C(=O)N2CCC[C@H]2C(=O)N[C@@H](CCCN)C(=O)N[C@@H](CC(C)C)C(N)=O)NC(=O)[C@H](CC(N)=O)NC(=O)[C@H]([C@@H](C)O)NC1=O (Y(Me)ITNCP[Orn]L-NH2; linker N-5 via X1) | 407 | 26.9 | 3.47 | 16.6 |  |  | 
CC[C@H](C)[C@@H]1NC(=O)[C@H](Cc2ccc(OC)cc2)NC(=O)CC2(CCCCC2)SSC[C@@H](C(=O)N2CCC[C@H]2C(=O)N[C@@H](CCCN)C(=O)N[C@@H](Cc2ccc(O)cc2)C(N)=O)NC(=O)[C@H](CC(N)=O)NC(=O)[C@H]([C@@H](C)O)NC1=O (Y(Me)ITNCP[Orn]Y-NH2; linker N-5 via X1) | 95.5 | 14.8 | 5.25 | 23.4 |  |  | 
CCOc1ccc(C[C@H]2NC(=O)CC3(CCCCC3)SSC[C@@H](C(=O)N3CCC[C@H]3C(=O)N[C@@H](CCCN=C(N)N)C(=O)NCC(N)=O)NC(=O)[C@H](CC(N)=O)NC(=O)[C@H](C(C)C)NC(=O)[C@H](Cc3ccccc3)NC2=O)cc1 ([dY](Et)FVNCPRG-NH2; linker N-5 via X1) | 6.03 | 33.9 |  |  |  |  | 15.5
CC[C@H](C)[C@@H]1NC(=O)C(Cc2ccc(OC)cc2)NC(=O)CC2(CCCCC2)SSC[C@@H](C(=O)N2CCC[C@H]2C(=O)N[C@@H](CCCN=C(N)N)C(=O)NCC(N)=O)NC(=O)[C@H](CC(N)=O)NC(=O)[C@H](CCC(N)=O)NC1=O (stereo in doubt) | 8.32 | 15.8 | 3.24 | 1.91 |  |  | 
CC[C@H](C)[C@@H]1NC(=O)C(Cc2ccc(OC)cc2)NC(=O)CC(C)(C)SSC[C@@H](C(=O)N2CCC[C@H]2C(=O)N[C@@H](CCCN=C(N)N)C(=O)NCC(N)=O)NC(=O)[C@H](CC(N)=O)NC(=O)[C@H](C(C)C)NC1=O (stereo in doubt) | 3.47 | 26.9 | 7.76 | 17.8 |  |  | 
CC[C@H](C)[C@@H]1NC(=O)C(Cc2ccc(OC)cc2)NC(=O)CC(C)(C)SSC[C@@H](C(=O)N2CCC[C@H]2C(=O)N[C@@H](CCCN=C(N)N)C(=O)NCC(N)=O)NC(=O)[C@H](CC(N)=O)NC(=O)[C@H](CCC(N)=O)NC1=O (stereo in doubt) | 3.55 | 24.5 | 1.95 | 0.759 |  |  | 
CC[C@H](C)[C@@H]1NC(=O)C(Cc2ccc(OC)cc2)NC(=O)CC2(CCCCC2)SSC[C@@H](C(=O)N2CCC[C@H]2C(=O)N[C@@H](CCCCN)C(=O)NCC(N)=O)NC(=O)[C@H](CC(N)=O)NC(=O)[C@H](CCC(N)=O)NC1=O (stereo in doubt) | 20.9 | 58.9 | 15.5 | 23.4 |  |  | 
